Laboratory results published in PubChem BioAssay.
Records with an inconclusive call do not appear. Active and inactive are the calls of the source.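 How the source made its calls, unless noted: active means RAM network inhibition above 8.4% in each of two replicates, 3 SD over the compound average; inconclusive means above 8.4% inhibition in only one replicate; inactive means 8.4% inhibition or less in each replicate.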

How the values were obtained:
[1] = S. cerevisiae growth inhibition in permissive medium (OD615), pilot counter-assay for S. cerevisiae lifespan shortening project, permissive growth control (AID 705;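 active means growth inhibition above 25% in both replicates, a cutoff set 3 SD above the mean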); details: OD615, 24 h, at 10 µM, hits give high values
How it was run: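 assay system = Saccharomyces cerevisiae strain carrying genetically modified DeaD replicative-lifespan system | medium = SC raffinose/galactose permissive medium | dosing = 10 µM single dose, 0.25% DMSO | schedule = 24 h compound exposure at 30 °C after 4 h pre-growth | measured by = OD at 615 nm | read-out basis = growth inhibition from lowered OD615 after 24 h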

[2] = S. cerevisiae growth inhibition in restrictive medium, OD615, pilot screen, restrictive growth control, yeast lifespan reduction project (AID 706;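 active means growth inhibition above a set limit, 3 SD over mean compound inhibition, in both replicates, cut at about 43% in these data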;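 further: modified DeaD lifespan yeast strain shifted to restrictive glucose medium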); details: OD615, 48 h, at 10 µM, hits give high values
How it was run: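 Buffer or medium: CSMM-D glucose medium. Material: genetically modified Saccharomyces cerevisiae, DeaD replicative lifespan assay strain. Times: 48 h compound exposure at 30 °C. Measured by: optical density at 615 nm.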

[3] = doxorubicin toxicity protection in MRP-1 cells – H69AR cells, CellTiter-Glo, duplicate, MRP-1 activator project, pilot screen (AID 807;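 active means viability increase at or above a cutoff of the median across tested compounds plus 3 SD, cut at about 8.5% in these data, passing the limit was not always enough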;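 further: compound pretreatment 18-22 h then 72 h combined with doxorubicin; 0% = doxorubicin alone and 100% = vehicle without doxorubicin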); details: H69AR viability with doxorubicin, CellTiter-Glo luminescence; at 10 µM; hits give high values
[4] = viability of HCT116 without oncogenic beta-catenin – human colon tumor cells, pilot screen (AID 823;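 active means cell viability at or below a set limit in both duplicate runs, the limit being the all-compound median minus 4 SD, cut at about 23% in these data, passing the limit was not always enough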;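 further: 0% = wells killed by 20 µM Hyamine and 100% = untreated DMSO cell wells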); details: HCT116 beta-catenin knockout viability, CellTiter-Glo, 60 h; at 10 µM; hits give low values
[5] = viability of PTEN-null HCT116 cells – cell-based, HCT116 clonal line, CellTiter-Glo, pilot screen (AID 824;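 active means viability at or below 27.92% in each of two runs, the all-compound median minus 4 SD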;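 further: 0% = 20 µM Hyamine control and 100% = vehicle cell control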); details: HCT116 PTEN-deleted viability, 60 h, at 10 µM, hits give low values
[6] = RAM pathway blockade in budding yeast – dse1pr::URA3 reporter, 5-FOA selection, pilot screen (AID 869;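 active means inhibition over a set limit, the all-compound mean plus 3 SD, in both replicate runs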;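 further: 0% = DMSO wells with no growth and 100% = 10 µM 1-NA-PP1 with full growth; RAM network block rescues cells from 5-FOA so hits raise OD615 growth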); details: S. cerevisiae dse1pr::URA3 5-FOA growth, OD615, 2 d; at 10 µM; hits give high values; strain carries analog-sensitive mutant Cbk1 kinase
[7] = RAM signaling pathway blockade in yeast – S. cerevisiae, Pdr1DBD-CYC8 efflux-inhibited sensitized strain, primary screen (AID 1298);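 further: 0% = DMSO untreated cells without growth and 100% = 10 µM 1-NA-PP1 full growth; higher means more yeast growth rescued from 5-FOA killing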; details: S. cerevisiae cbk1-as DSE1-URA3 strain, 5-FOA growth OD615, 2 d; at 50 µM; hits give high values

CCC(=O)Nc1c2c(nn1-c1ccc(OC)cc1)CS(=O)C2 (stereo not drawn)
inactive: growth inhibition [1] -6.53% | growth inhibition [2] 5.54% | viability increase [3] 0.56% | viability [4] 102% | viability [5] 94.1% | inhibition [6] 1.37% | RAM network inhibition [7] 2.55%

O=C(NCc1ccc(Cl)c(Cl)c1)c1cccnc1
inactive: growth inhibition [1] -7.96% | growth inhibition [2] 4.69% | viability increase [3] -1.74% | viability [4] 99% | viability [5] 90.9% | inhibition [6] 0.58% | RAM network inhibition [7] 3.32%

CCOC(=O)c1c(C)[nH]c(C(=O)CSc2nnnn2-c2ccccc2)c1C
inactive: growth inhibition [1] -7.16% | growth inhibition [2] -0.165% | viability increase [3] -1.88% | viability [4] 100% | viability [5] 93.4% | inhibition [6] 2.31% | RAM network inhibition [7] 1.57%

CCOc1ccc(C(=O)CCNC(Cc2cnc[nH]2)C(=O)O)cc1 (stereo not drawn)
inactive: growth inhibition [1] 5.56% | growth inhibition [2] 8.23% | viability increase [3] -2.31% | viability [4] 95.1% | viability [5] 92.7% | inhibition [6] 2.15% | RAM network inhibition [7] 4.96%

CSc1ccccc1NC(=O)c1onc(C)c1Cl
inactive: growth inhibition [1] -5.06% | growth inhibition [2] 10.3% | viability increase [3] -1.83% | viability [4] 95.6% | viability [5] 93.2% | inhibition [6] 1.33% | RAM network inhibition [7] 1.54%

N#Cc1c2n(c3c(=O)n(Cc4ccc(Cl)cc4)cnc13)CCCC2
inactive: growth inhibition [1] -12.5% | growth inhibition [2] -5.03% | viability increase [3] 1.08% | viability [4] 93.8% | viability [5] 87% | inhibition [6] 0.755% | RAM network inhibition [7] 4.22%

CCn1c(C(C)NC(=O)c2cccs2)nc2ccccc21 (stereo not drawn)
inactive: growth inhibition [1] -1.68% | growth inhibition [2] -9.03% | viability increase [3] -1.68% | viability [4] 103% | viability [5] 91.9% | inhibition [6] 1.33% | RAM network inhibition [7] 6.3%

CCOC(=O)N1CCN(S(=O)(=O)c2cccc3nonc23)CC1
inactive: growth inhibition [1] -9.77% | growth inhibition [2] -27.6% | viability increase [3] -1.56% | viability [4] 90.5% | viability [5] 92.2% | inhibition [6] 1.68% | RAM network inhibition [7] 5.47%

O=C1CC(c2ccco2)CC2=C1C1c3ccccc3C(=O)N1c1ccccc1N2 (stereo not drawn)
inactive: growth inhibition [1] -9.63% | growth inhibition [2] -5.43% | viability increase [3] 3.98% | inhibition [6] 1.36% | RAM network inhibition [7] 4.2%
active: viability [4] 7.74% | viability [5] 7.59%

CCSc1nnc2c(n1)OC(c1ccc(C(=O)O)cc1)N(C(C)=O)c1ccccc1-2 (stereo not drawn)
inactive: growth inhibition [1] -10.1% | growth inhibition [2] -2.9% | viability increase [3] -1.34% | viability [4] 107% | viability [5] 100% | inhibition [6] 1.66% | RAM network inhibition [7] 2.35%

O=C(CCCc1c[nH]c2ccccc12)N1CCN(c2ccc(N3CCOCC3)nn2)CC1
inactive: growth inhibition [1] -2.69% | growth inhibition [2] -3.36% | viability increase [3] -1.4% | viability [4] 102% | viability [5] 105% | inhibition [6] 0.485% | RAM network inhibition [7] -0.41%

O=C(Cn1cnc2c(cnn2-c2ccccc2)c1=O)c1ccc(Cl)cc1
inactive: growth inhibition [1] -3.83% | growth inhibition [2] -12.3% | viability increase [3] 1.75% | viability [4] 94.3% | viability [5] 90.2% | inhibition [6] 0.5% | RAM network inhibition [7] 3.34%

CCCCCn1c(C(C)NC(=O)CCC)nc2ccccc21 (stereo not drawn)
inactive: growth inhibition [1] -3.78% | growth inhibition [2] -2.23% | viability increase [3] -1.22% | viability [4] 85.7% | viability [5] 88.7% | inhibition [6] -0.165% | RAM network inhibition [7] 2.32%

C=CCn1c(=N)n(CC(O)COc2ccc(OC)cc2)c2ccccc21 (stereo not drawn)
inactive: growth inhibition [1] -10.9% | growth inhibition [2] 1.67% | viability increase [3] -4.96% | viability [4] 64.8% | viability [5] 69% | inhibition [6] -0.445% | RAM network inhibition [7] -0.51%

COc1ccc(C2C(C(=O)Nc3ccccc3OC)=C(C)Nc3ncnn32)cc1 (stereo not drawn)
inactive: growth inhibition [1] -18.5% | growth inhibition [2] 6.38% | viability increase [3] -3.68% | viability [4] 99.2% | viability [5] 94.4% | inhibition [6] 1.78% | RAM network inhibition [7] -2.3%

COc1cc(NS(=O)(=O)c2ccc(NC(=O)C34CC5CC(CC(C5)C3)C4)cc2)ncn1
inactive: growth inhibition [1] -0.475% | growth inhibition [2] -24.6% | viability increase [3] -1.47% | viability [4] 98.1% | viability [5] 91.9% | inhibition [6] 2.73% | RAM network inhibition [7] 8.43%

COc1ccc(CNC(=O)c2cnn3c(C(F)F)cc(C)nc23)cc1OC
inactive: growth inhibition [1] -6.09% | growth inhibition [2] 9.23% | viability increase [3] 0.02% | viability [4] 92.3% | viability [5] 86.2% | inhibition [6] 1.99% | RAM network inhibition [7] 2.31%

CN1CCN(C(=O)c2cc3c(s2)-c2ccccc2S(=O)(=O)C3)CC1
inactive: growth inhibition [1] -2.05% | growth inhibition [2] -0.515% | viability increase [3] -1.76% | viability [4] 103% | viability [5] 98.5% | inhibition [6] 1.8% | RAM network inhibition [7] 0.72%

O=C(Cn1cnc2c(cnn2-c2ccc(Cl)cc2)c1=O)NC1CCCCC1
inactive: growth inhibition [1] -1.74% | growth inhibition [2] 6.22% | viability increase [3] -3.89% | viability [4] 91.3% | viability [5] 91.7% | inhibition [6] 3.79% | RAM network inhibition [7] 2.4%

CCOc1ccc(N(CC(=O)NCC(C)C)S(C)(=O)=O)cc1
inactive: growth inhibition [1] 6.66% | growth inhibition [2] -4.28% | viability increase [3] -0.04% | viability [4] 98% | viability [5] 102% | inhibition [6] 0.96% | RAM network inhibition [7] 1.12%

CC(c1ccccc1F)n1cc(C(=O)NCc2ccncc2)nn1 (stereo not drawn)
inactive: growth inhibition [1] -19.2% | growth inhibition [2] -8.25% | viability increase [3] -0.75% | viability [4] 96.3% | viability [5] 94.9% | inhibition [6] 1.86% | RAM network inhibition [7] 4.53%

O=C(CCCC(=O)OCC(F)(F)C(F)F)Nc1nccs1
inactive: growth inhibition [1] -7.96% | growth inhibition [2] 8.98% | viability increase [3] -0.61% | viability [4] 101% | viability [5] 102% | inhibition [6] 1.56% | RAM network inhibition [7] -0.01%

CCOCCCNC(=O)CCCn1nc(C)n2c(cc3sccc32)c1=O
inactive: growth inhibition [1] -4.89% | growth inhibition [2] 5.71% | viability increase [3] 0.66% | viability [4] 108% | viability [5] 98% | inhibition [6] 0.895% | RAM network inhibition [7] 4.4%

CCOC(=O)N1CCN(c2c(NCc3ccccn3)c(=O)c2=O)CC1
inactive: growth inhibition [1] 8.16% | growth inhibition [2] 18.2% | viability increase [3] -1.44% | viability [4] 103% | viability [5] 96% | inhibition [6] 1.28% | RAM network inhibition [7] 1.45%
